Many of the other results were omitted from the sample, so hits are more common in it than they were.
CHOP UPR activ: activators of apoptotic CHOP UPR arm, primary screen, cell-based, CHO-CHOP luciferase reporter, luminescence, uHTS | UPR activation; percent of tunicamycin response over DMSO baseline | activation, % at 10 µM | 330,000 compounds, 0.34% hits;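 active = at 10 µM dose, activation of 40% or more, normalized to positive control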
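measured by = luciferase luminescence | assay system = CHO-CHOP cells, stable luciferase reporter of PERK-eIF2a-CHOP signalling | amount = 500 reporter cells seeded per well | timing = 6 h compound exposure at 37 °C after overnight seeding | controls = positive tunicamycin 10 µg/mL, negative DMSO alone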
UPR XBP1 act: activators of adaptive XBP1 UPR arm, primary screen, cell-based, CHO-XBP1 luciferase reporter, luminescence, uHTS; activation, % at 20 µM; 330,000 compounds, 0.33% hits; IRE1-XBP1 UPR activation; percent of tunicamycin response, DMSO as zero;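 active = versus positive control, 20 µM dose yields 30% or more activation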
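incubation = overnight seeding at 37 °C, 6 h compound treatment at 37 °C | assay system = CHO-XBP1 cells stably carrying IRE1-XBP1-driven luciferase reporter | input = 1000 cells per well | detection = luciferase luminescence | dosing = single point, 20 µM final compound, 1% DMSO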
GAA850 FXN act: FXN promoter activators, primary screen, cell-based, luciferase luminescence, HEK293 lucGAA850; 360,000 compounds, 0.56% hits; HEK293 lucGAA850 FXN promoter luciferase reporter, 24 h; percent of 10 µM SAHA response; AID 540364, 2011; activation, % at 6 µM;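 active = activation above the average of all compounds screened plus 3 SD, cutoff fixed separately per campaign, cut at about 7.5% in these data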
CHOP inh: inhibitors of CHOP promoter induction, primary screen, cell-based, unfolded protein response, luciferase reporter | CHO-K1 CHOP-promoter luciferase, tunicamycin-induced, 15-18 h | inhibition, % at 10 µM | 220,000 compounds, 3.8% hits;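 active = compounds that reduced the stress-induced luciferase reporter signal by more than about 70% of percent inhibition, limit read from the data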
Hits are given with their value; 0 = inactive; - = no result given.

SMILES | CHOP UPR activ | UPR XBP1 act | GAA850 FXN act | CHOP inh
CC1(C(=O)NS(=O)(=O)C2CC2)CCCN(C(=O)c2ccc(F)cc2Cl)C1 (centres undefined) | - | - | 0 | -
Cn1nccc1C(=O)NC(=S)Nc1sc2c(c1C#N)CCCCC2 | 0 | 0 | 0 | 91
O=Cc1sc(Nc2ccccc2)nc1Cl | 0 | 0 | 0 | 0
Cc1ccccc1OCc1nc2ccccc2c(=O)n1/N=C/c1cn[nH]c1-c1ccc(Br)cc1 | 0 | 0 | 0 | 0
CC(C)c1ccc(O)c(NC(=O)c2ncn[nH]2)c1 | 0 | 0 | 0 | 0
C/C(=N\NC(=O)CNC(=O)C(c1ccccc1)c1ccccc1)c1ccc(C(C)(C)C)cc1 | 0 | 0 | 0 | 86
CN(CC(=O)Nc1nc2ccccc2s1)S(=O)(=O)c1ccc(Cl)cc1 | 0 | 0 | 0 | 84
CCc1nc2ccc(C(=O)NCCc3ccccc3OC)cc2nc1CC | 0 | 0 | 0 | -
COC(=O)c1ccc(Oc2cc(C)nc(NCc3ccccc3)n2)cc1 | 0 | 0 | 0 | 0
CCc1ccc(NC(=O)c2nc(S(=O)(=O)Cc3ccccc3)ncc2Cl)cc1 | 0 | 0 | 0 | -
COn1c(SC2CCCCC2)nc2ccccc2c1=O | 0 | 0 | 0 | 83
NS(=O)(=O)c1ccc(NCc2ccccc2OCc2ccccc2F)cc1 | 0 | 0 | 0 | 0
CCC(C)Sc1nc2c(cnn2-c2ccccc2)c(=O)[nH]1 (centres undefined) | 0 | 0 | 0 | 77.7
C=CC1CN2CCC1CC2C(O)c1ccnc2ccc(OC)cc12 (centres undefined) | - | - | 0 | -
C[C@H](CO)N1C[C@H](C)[C@@H](CN(C)Cc2cncnc2)Oc2cc(Br)ccc2S1(=O)=O | - | - | 0 | -
CCOC(=O)c1ccccc1NC(=O)c1cncc(Br)c1 | - | - | 0 | 73
Cc1cc(=O)oc2cc(O)cc(O)c12 | - | - | 0 | -
O=C1/C(=C/c2ccc([N+](=O)[O-])cc2)C=C(c2ccccc2)N1c1ccc(O)cc1 | 0 | 0 | 0 | 81
Cc1cc(Br)ccc1NC(=O)CNC(=O)CN1C(=O)NC2(CCCCCC2)C1=O | 0 | 0 | 0 | 0
CCOC(=O)c1nn(-c2ccc(C)c(C)c2)c(=O)c2c(N)scc12 | 0 | 0 | 0 | 92
COc1ccc2nc(NC(=O)c3ccc4ncsc4c3)sc2c1 | 0 | 0 | 0 | 91
COc1cc(C(=O)Oc2cccc(Nc3ncnc4ccccc34)c2)cc(OC)c1OC | 0 | 0 | 0 | 92
COc1cccc(-n2c(C)nc3c(cnn3-c3ccc(Cl)cc3)c2=O)c1 | 0 | 0 | 0 | 0
COc1cc(/C=C2/SC(=S)N(CC(=O)NNC(=O)c3ccc(F)cc3)C2=O)cc(OC)c1OC | - | - | 0 | -
CC(C)CCOc1ccc(Cl)cc1CN1CCOCC1 | 0 | 0 | 0 | 82.9
SMILES | CHOP UPR activ | UPR XBP1 act | GAA850 FXN act | CHOP inh
O=C(N/N=C1/C(=O)c2cccc3cccc1c23)c1ccc(Cl)cc1 | 0 | 0 | 0 | 72
CC(C)c1ccccc1NC(=O)CNCCc1ccc(C(F)(F)F)cc1 | 0 | 0 | 0 | 76
CCc1c(C(=O)Nc2ccccc2C(N)=O)csc1C | 0 | 0 | 0 | -
CC(=O)C1=C(C)NC(SCSc2ccccc2)=C(C#N)C1c1cccnc1 (centres undefined) | 0 | 0 | - | 0
O=C1N/C(=C/c2ccc(Br)s2)C(=O)N1c1ccccc1 | 0 | 0 | 0 | 96.2
CC1(C)OC2CC3C4CCC5=CC(=O)C=CC5(C)C4(F)C(O)CC3(C)C2(C(=O)CO)O1 (centres undefined) | - | - | 0 | -
Cc1ccc(C(=O)Nc2ccccc2C(=O)N2CC(C)OC(C)C2)cc1 (centres undefined) | - | - | 0 | -
O=c1c2c3nc4ccccc4nc3n(Cc3ccccc3)c2ncn1Cc1ccco1 | - | - | 0 | 74
COc1ccc(-n2ncc(N(C)n3cccc3)c(Cl)c2=O)cc1 | 0 | 0 | 0 | 0
CCC(=O)Nc1ccccc1-c1nnn(CC(=O)N2c3ccccc3CC2C)n1 (centres undefined) | 0 | 0 | 0 | 76
O=C(Nc1ncc(Cc2ccccc2Cl)s1)c1ccc([N+](=O)[O-])cc1 | 0 | 0 | 0 | 0
CC(CC(=O)c1cccs1)CC(=O)c1cccs1 | 0 | 0 | 0 | 0
COC(=O)c1cn(NC(=O)CC2CCCCC2)c(=O)c2ccccc12 | 0 | 0 | 0 | 71.6
COc1ccccc1CNC(=O)c1ccc2nc3[nH]c4ccccc4c3nc2c1 | 0 | 0 | 0 | 99.6
CCCSc1nc2c(cnn2-c2ccccc2)c(=O)[nH]1 | 0 | 0 | 0 | 79.8
COc1ccccc1C(=O)Nc1ccncc1 | 0 | 0 | 0 | -
Cc1cccc(NC(=O)CNc2cc(C)ccc2C)c1 | 0 | 0 | 0 | 77.3
Cc1ccc(C)c(N(CC(=O)N/N=C/c2ccc(-c3ccc([N+](=O)[O-])cc3)o2)S(=O)(=O)c2ccccc2)c1 | 0 | 0 | 0 | 82
N=c1c2c(-c3ccccc3)c(-c3ccccc3)n(Cc3ccco3)c2ncn1Cc1ccccc1 | 0 | 0 | 0 | 85
CCOC(=O)c1c(C)[nH]c(C(=O)OCC(=O)Nc2cc(C)ccc2OC)c1C | 0 | 0 | 0 | 0
COc1ccc(-c2nc(-c3ccc(Br)o3)no2)cc1 | 0 | 0 | 0 | 76
CN(C)CCCNc1nc2cc(-c3ccc(F)cc3)sc2c(=O)n1C | - | - | 0 | -
O=C1NC(Cc2ccccc2)c2nc3cc(Cl)ccc3c(=O)n2-c2ncccc21 (centres undefined) | - | - | 0 | -
O=C(NCc1cccs1)c1ccc2sc(C3=C[C@@H](O)[C@@H](O)[C@@H](CO)O3)nc2c1 | - | - | 0 | -
CCOC(=O)C1(C)CCCN(C(=O)c2ccccc2C(F)(F)F)C1 (centres undefined) | - | - | 0 | -
SMILES | CHOP UPR activ | UPR XBP1 act | GAA850 FXN act | CHOP inh
COc1ccc(C(=O)Nc2cccc(-c3nnc(-c4ccco4)o3)c2)cc1 | 0 | 0 | 0 | 72
COC(=O)c1ccc(N2CCN(S(=O)(=O)c3ccc(C)cc3)CC2)c([N+](=O)[O-])c1 | 0 | 0 | 0 | 75
COc1ccc(-n2cnc3scc(-c4ccc(OC)c(OC)c4)c3c2=O)cc1 | 0 | 0 | 0 | 76
Cc1ccc(C)c(N2CCN(C(=O)c3csc4ccccc34)CC2)c1 | 0 | 0 | 0 | 80
CCc1nc2ccc(C(=O)N(CC)CCN(C)C)cn2c1N(C=O)CCC(C)C | - | - | 0 | -
COc1ccc(C(=O)NCCSc2ccccc2)cc1 | 0 | 0 | 0 | 0
N#CC(C#N)=C1SC(=Nc2ccccc2)C(=Nc2ccccc2)N1c1ccccc1 | - | - | 0 | -
O=C(NC(c1ccc(Cl)cc1)c1cccnc1)C1CCN(CCOc2ccc(Cl)cc2Cl)CC1 (centres undefined) | - | - | 0 | -
O=C1NC(=Nc2ccc3ccccc3c2)S/C1=C/c1ccco1 | 0 | 0 | 0 | 86
CCOC(=O)c1cc(OC)c2cccc(CN3CCC(C)(C(=O)NCCOC)C3)c2c1 (centres undefined) | - | - | 0 | -
